Screens: PubChem, The Scripps Research Institute Molecular Screening Center
Sampled rows, rich in hits. Any-hit rate of the full collection: about 0.99%.
PME-1 primary: PME-1 inhibitors via competitive probe labeling, primary screen, biochemical, fluorescence polarization, FP-Rh probe, HTS; inhibition, % at 5.9 µM; Protein phosphatase methylesterase 1 (Homo sapiens), Q9Y570; actives 0.53% (n = 320,000); recombinant PME-1;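 active means inhibition above the campaign mean of all compounds plus 3 SD, cut at about 26% in these data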;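 further: competitive labeling of PME-1 active site by serine hydrolase directed probe; 0% = PME-1 with DMSO and 100% = wells lacking PME-1 enzyme; inhibitors block probe labeling so polarization falls and inhibition rises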
Target sequence (Q9Y570 whole entry, looked up): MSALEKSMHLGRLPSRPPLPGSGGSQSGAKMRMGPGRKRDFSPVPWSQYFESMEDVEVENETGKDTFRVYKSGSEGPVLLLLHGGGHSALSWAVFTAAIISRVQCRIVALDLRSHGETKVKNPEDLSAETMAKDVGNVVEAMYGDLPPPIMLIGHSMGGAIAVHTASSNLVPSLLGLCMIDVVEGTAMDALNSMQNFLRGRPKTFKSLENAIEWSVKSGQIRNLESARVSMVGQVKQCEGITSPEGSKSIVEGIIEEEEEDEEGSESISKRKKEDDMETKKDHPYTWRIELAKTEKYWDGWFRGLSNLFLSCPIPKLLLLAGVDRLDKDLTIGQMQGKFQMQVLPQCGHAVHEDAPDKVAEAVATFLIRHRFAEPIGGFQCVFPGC
RBBP9 inh: human RBBP9 inhibitors, primary screen, biochemical, fluorescence polarization, FP-Rh probe, HTS; recombinant RBBP9; actives 0.2% (n = 220,000); AID 1515, 2009; inhibition, % at 7.94 µM; Serine hydrolase RBBP9 (Homo sapiens), O75884;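 active means inhibition above the campaign mean of all tested compounds plus 3 SD, cut at about 14% in these data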;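 further: plate controls were DMSO wells with RBBP9 for no effect and wells lacking RBBP9 protein for full effect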
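Test system – recombinant human RBBP9 · Input – RBBP9 2.5 µM in dispensing solution, pre-mixing · Medium – Tris buffer pH 8.0, NaCl, Pluronic · Schedule – preincubation 30 min plus labeling 45 min at 25 °C · Measured by – fluorescence polarization · Measure – % inhibition · Controls – DMSO and no-protein wells · Replicates – one well per compound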
LYPLA2 counter: LYPLA2 inhibitors, primary screen, counter-screen for PME1 inhibitor project, biochemical, fluorescence polarization, FP-Rh probe ABPP; recombinant LYPLA2; inhibition, % at 5.9 µM; actives 0.38% (n = 320,000); AID 2177, 2009;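 active means inhibition above the screen-wide mean plus 3 SD, limit set per campaign, cut at about 26% in these data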;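 further: 0% = LYPLA2 with DMSO and 100% = wells lacking LYPLA2 enzyme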
Target sequence (O95372 whole entry, looked up): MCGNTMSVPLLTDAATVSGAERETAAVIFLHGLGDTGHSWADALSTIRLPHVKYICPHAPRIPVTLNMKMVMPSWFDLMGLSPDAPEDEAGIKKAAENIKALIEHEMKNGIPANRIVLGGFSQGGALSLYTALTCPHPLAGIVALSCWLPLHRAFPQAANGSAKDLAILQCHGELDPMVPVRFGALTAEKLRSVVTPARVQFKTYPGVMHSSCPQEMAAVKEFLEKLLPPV
LYPLA1 inh: LYPLA1 inhibitors, primary screen, counter-screen for PME1 inhibitor project, biochemical, fluorescence polarization, FP-Rh probe ABPP. recombinant LYPLA1. inhibition, % at 5.9 µM. actives 0.16% (n = 320,000). AID 2174, 2009;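 active means inhibition above the mean of all tested compounds plus 3 SD, set per campaign, cut at about 14% in these data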;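 further: inhibitors block serine hydrolase probe labeling of LYPLA1 so polarization falls; 0% = enzyme with DMSO and 100% = wells lacking LYPLA1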
Fam108B counter: mouse Fam108B serine hydrolase inhibitors, primary screen, counter-screen for RBBP9 inhibitor project, biochemical, fluorescence polarization | recombinant Fam108B, FP-Rh probe fluorescence polarization | inhibition, % at 9.51 µM | AID 1947, 2009 | actives 0.33% (n = 300,000);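 active means inhibition above the screen mean inhibition plus 3 SD, computed separately per campaign, cut at about 18% in these data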;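 further: inhibitors lower polarization as less probe binds the enzyme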
LYPLA1 confirm: LYPLA1 inhibitors, retest, confirmation, counter-screen for PME1 inhibitor project, biochemical, fluorescence polarization, FP-Rh probe ABPP; inhibition, % at 5.9 µM; recombinant LYPLA1; actives 69% (n = 480); AID 2233, 2010; shares compounds with LYPLA1 inh;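 active means mean inhibition across replicates above the hit cutoff set in the primary screen, cut at about 15% in these data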;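 further: loss of FP-Rh probe labeling of LYPLA1 seen as lower polarization; 0% = LYPLA1 with DMSO and 100% = wells lacking LYPLA1 enzyme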
LYPLA2 confirm: LYPLA2 inhibitors, retest, confirmation, counter-screen for PME1 inhibitor project, biochemical, fluorescence polarization, FP-Rh probe ABPP | actives 72% (n = 1,100) | recombinant LYPLA2 | inhibition, % at 5.9 µM | shares compounds with LYPLA2 counter;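 active means mean inhibition across replicates above the hit cutoff set in the primary screen, cut at about 26% in these data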;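 further: blocked labeling of the enzyme by serine hydrolase FP-Rh probe lowers polarization; 0% = enzyme with DMSO and 100% = wells lacking LYPLA2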
* hit, by the source's call; / = no result given.

SMILES	PME-1 primary	RBBP9 inh	LYPLA2 counter	LYPLA1 inh	Fam108B counter	LYPLA1 confirm	LYPLA2 confirm
CCOc1ccccc1CNc1ccc(O)cc1	/	6	/	/	/	/	/
CC1(OC(=O)c2cnc3ccccc3n2)C(=O)C=C2C=C(C3CC3)OC=C2C1=O (stereo not drawn)	66*	/	76*	58*	48*	27*	/
CCN(CC)CCCNC(=O)c1cn(CC)c2ccc(S(=O)(=O)N(C)C3CCCCC3)cc2c1=O	14	/	-1	0	-3	/	/
COc1ccc(CC(C)N2CCN(Cc3ccccc3)CC2)cc1OC (stereo not drawn)	-2	/	28*	25*	-5	5	-4
CC[N+](CC)(CCCCS(=O)(=O)[O-])CCNP1(=O)C=C(c2ccccc2)OC(c2ccccc2)=C1	1	4	9	4	-3	/	/
OCc1cc(-c2ccccn2)no1	-6	/	-2	2	9	/	/
COc1cc2c(c(OC)c1OC)-c1ccc(OC)c(=O)cc1[C@@H](NC(C)=O)CC2	-6	/	3	1	2	/	/
COc1ccc(C(=O)NC(=S)Nc2cccc(NC(=O)c3ccco3)c2)cc1[N+](=O)[O-]	-23	5	48*	37*	-8	13	24
CC(C)(C)N(CC#CCC1(O)c2ccccc2-c2ccccc21)CCO	-2	-2	3	-1	-2	/	/
COc1ccc(-c2cc(C(=O)Nc3c(C)nn(Cc4ccccc4)c3C)no2)cc1	-2	-6	7	0	-3	/	/
Oc1ccc(Br)cc1/C=N/n1c(-c2ccccc2)n[nH]c1=S	0	/	4	0	-3	/	/
N#CCOC(=O)[C@H](Cc1ccccc1)N1C(=O)c2ccccc2C1=O	3	/	-2	-3	3	/	/
COc1ccc2[nH]c3c(Cl)ncnc3c2c1	-3	-2	8	1	6	/	/
COc1ccccc1/C=C/C=N/N1CCN(Cc2ccccc2)CC1	0	0	16	19*	4	12	/
O=C1/C(=C/c2cccc([N+](=O)[O-])c2)Oc2cc(O)ccc21	4	/	10	17*	14	15*	/
CC(=O)c1ccc(N2CCN(C(=O)c3ccc(C(=O)c4ccccc4)cc3)CC2)cc1	1	/	55*	21*	/	36*	65*
Cc1cc(Cl)ccc1Oc1ccccc1C(=O)CC#N	15	-14	-6	-6	-1	/	/
Cc1cc(OCc2cc(C(=O)N3CCC(Oc4cccnc4)CC3)no2)cc(C)c1Cl	5	/	59*	30*	-1	33*	62*
Cc1ccc(-c2noc(C3CCCN(C(=O)c4ccc(C(C)(C)C)cc4)C3)n2)o1 (stereo not drawn)	-2	/	36*	20*	-1	23*	37*
COc1c2c(nc3occc13)C(CC=C(C)C)(OC)C(OC(C)=O)CC2 (stereo not drawn)	7	-3	4	1	-1	/	/
CCN(CC)S(=O)(=O)c1cccc(-c2nnc(SCc3nc4ccccc4s3)o2)c1	0	-10	-7	14*	-6	21*	/
O=C(NCC(=O)N1CCN(c2cccc(Cl)c2)CC1)c1ccc(Br)o1	3	/	7	14*	1	16*	/
O=C(/C=C/c1c(F)cccc1Cl)N1CCc2ccccc2C1	-2	/	4	1	-4	/	/
Cc1ccc(-c2ccccc2NC(=O)CS(=O)CC(=O)Nc2ccc(C)c(Cl)c2)o1 (stereo not drawn)	45*	/	59*	46*	0	3	9
O=C(Nc1ccc(Oc2cccnc2)cc1)C1CCN(Cc2cc(Cl)ccc2O)CC1	-3	/	25	21*	-1	18*	/
SMILES	PME-1 primary	RBBP9 inh	LYPLA2 counter	LYPLA1 inh	Fam108B counter	LYPLA1 confirm	LYPLA2 confirm
O=[N+]([O-])c1cccnc1Oc1ccc(F)cc1	-4	-3	3	5	0	/	/
COc1ccc([C@H]2CC(=O)C=C(c3ccc(C)c([N+](=O)[O-])c3)C2)cc1	5	/	15	18*	/	17*	/
Cc1ccc(S(=O)(=O)NC2CCCCC2)c(C)c1NS(C)(=O)=O	-6	-2	-1	0	0	/	/
Cc1ccccc1NC(=O)CC1C(=O)Nc2ccccc2N1CC(=O)N(C)C1CCS(=O)(=O)C1 (stereo not drawn)	2	/	-6	-2	/	/	/
CCCCOc1cccc(OCC(=O)Nc2nc3ccccc3[nH]2)c1	-9	3	-4	-2	-3	/	/
CN1CC=C2C(C#N)=C(N)C(C#N)(C#N)[C@H](c3ccoc3)[C@H]2C1	14	-7	14	14*	9	0	/
Oc1ccc(/C(Cc2ccc3ccccc3n2)=N\Nc2ccccc2)c(O)c1	-2	2	3	-2	7	/	/
CC(=O)Oc1ccc(C(=O)Cc2ccc3ccccc3n2)c(O)c1C	-2	-9	4	-1	3	/	/
NC(=O)Cn1c(=O)n(Cc2ccco2)c(=O)c2c3c(sc21)CCCCC3	1	-7	10	-2	9	/	/
Cc1c(C(=O)C(=O)NCC2CCCO2)c2ccccc2n1C (stereo not drawn)	1	-15	3	2	3	/	/
COc1ccc2c(c1)C(=O)[C@H](O)[C@@H](c1ccc(OC)c(Br)c1)O2	19	-3	93*	44*	0	41*	93*
O=C(NCc1ccco1)Nc1cccc([N+](=O)[O-])c1	/	2	/	/	/	/	/
CCOC(=O)c1sc2cc([N+](=O)[O-])cc(SCC(=O)OC)c2c1N	8	-5	4	15*	7	29*	/
Cc1ccc(NC(=O)COc2ccc(/C=C3/SC(=Nc4ccccc4)N(Cc4cccnc4)C3=O)cc2)cc1	0	-2	0	68*	-11	-1	/
CC(=O)Nc1ccc(Nc2c3c4c(cccc4n(C)c2=O)C(=O)c2ccccc2-3)cc1	33*	1	29*	21*	15	12	12
Cc1nc([N+](=O)[O-])c(N2CCN(Cc3ccccc3)CC2)n1Cc1ccccc1	6	-1	-1	33*	0	33*	/
